Assay results published in ChEMBL document CHEMBL4145601, “Novel Nitric Oxide Donors of Phenylsulfonylfuroxan and 3-Benzyl Coumarin Derivatives as Potent Antitumor Agents” (ACS Med Chem Lett, 2018).
The source made the active and inactive calls. No cut-off for these calls is given here.

Tests used:
NCI/ADR-RES = assay: Antiproliferative activity against human MCF7/ADR cells after 48 hrs by MTT assay; type: functional, cell-based
In short: (§1)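 Drug-resistant human tumour lines were A2780/CDDP (cisplatin-resistant ovarian), MDA-MB-231/Gem (gemcitabine-resistant breast), MCF-7/ADR and KB-V. Antiproliferation was read by MTT assay. IC50 is the mean of triplicate determinations.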

MCF-10A = assay: Cytotoxicity against human MCF10A cells after 72 hrs by MTS assay; type: cell-based
In short: (§2)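 Non-tumour human cells were HUVEC (umbilical vein endothelial), T29 (immortalized, nontumorigenic ovarian epithelial), WI-38 (lung fibroblasts) and MCF-10A (nontumorigenic breast epithelial). Viability was read by tetrazolium assay. IC50 is the mean of triplicate determinations.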

MV4-11 = assay: Antiproliferative activity against human MV411 cells after 72 hrs by MTS assay; type: functional, cell-based; conditions: MV4-11, 72 h
In short: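 Human myeloid leukaemia MV-4-11 cells; antiproliferation read by MTS assay. IC50 is the mean of triplicate determinations.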

WI-38 = assay: Cytotoxicity against human WI38 cells after 72 hrs by MTS assay; type: cell-based; conditions: WI-38, 72 h; in short: as §2
[1] = Selectivity ratio of IC50 for human A2780 cells to IC50 for A2780/CDDP cells; type: functional
In short: (§3)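 Selectivity ratio = IC50 in the drug-sensitive parent line / IC50 in its resistant subline (A2780 vs A2780/CDDP, MDA-MB-231 vs MDA-MB-231/Gem, MCF-7 vs MCF-7/ADR, KB vs KB-V). Each IC50 came from MTT assays, mean of triplicates.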

[2] = Antiproliferative activity against human OVCA433 cells after 48 hrs by MTT assay; type: functional, cell-based; conditions: OVCA433, 48 h
In short: (§4)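 Human tumour lines were HeLa (cervical), SKOV3, OVCA429, OVCA433 and A2780 (ovarian), A549 (non-small cell lung), MDA-MB-231 and MCF-7 (breast), and KB (oral epidermoid). Antiproliferation was read by MTT assay. IC50 is the mean of triplicate determinations.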

[3] = Antiproliferative activity against human KBV cells after 48 hrs by MTT assay; type: functional, cell-based; in short: as §1
KB = assay: Antiproliferative activity against human KB cells after 48 hrs by MTT assay; type: functional, cell-based; in short: as §4
[4] = Selectivity ratio of IC50 for human MDA-MB-231 cells to IC50 for MDA-MB-231/Gem cells; type: functional; in short: as §3
A549 = assay: Antiproliferative activity against human A549 cells after 48 hrs by MTT assay; type: functional, cell-based; conditions: A549, 48 h; in short: as §4
A2780 [5] = assay: Antiproliferative activity against human A2780 cells after 48 hrs by MTT assay; type: functional, cell-based; conditions: A2780, 48 h; in short: as §4
MDA-MB-231 = assay: Antiproliferative activity against human MDA-MB-231 cells after 48 hrs by MTT assay; type: functional, cell-based; conditions: MDA-MB-231, 48 h
[6] = Antiproliferative activity against human A2780/CDDP cells after 48 hrs by MTT assay; type: functional, cell-based; in short: as §1
[7] = Selectivity ratio of IC50 for human KB cells to IC50 for KBV cells; type: functional; in short: as §3
MCF7 = assay: Antiproliferative activity against human MCF7 cells after 48 hrs by MTT assay; type: functional, cell-based; conditions: MCF7, 48 h; in short: as §4
HeLa = assay: Antiproliferative activity against human HeLa cells after 48 hrs by MTT assay; type: functional, cell-based; in short: as §4
[8] = Selectivity ratio of IC50 for human MCF7 cells to IC50 for MCF7/ADR cells; type: functional; in short: as §3
SK-OV-3 = assay: Antiproliferative activity against human SKOV3 cells after 48 hrs by MTT assay; type: functional, cell-based; conditions: SK-OV-3, 48 h; in short: as §4
[9] = Antiproliferative activity against human MDA-MB-231/Gem cells after 48 hrs by MTT assay; type: functional, cell-based
[10] = Antiproliferative activity against human OVCA429 cells after 48 hrs by MTT assay; type: functional, cell-based; conditions: OVCA429, 48 h; in short: as §4
[11] = target: Dual specificity mitogen-activated protein kinase kinase; MEK1/2 (Homo sapiens) (UniProt P36507+Q02750); assay: Inhibition of MEK (unknown origin); type: protein assay
Chain of Dual specificity mitogen-activated protein kinase kinase; MEK1/2 (Homo sapiens) (P36507 whole entry, looked up): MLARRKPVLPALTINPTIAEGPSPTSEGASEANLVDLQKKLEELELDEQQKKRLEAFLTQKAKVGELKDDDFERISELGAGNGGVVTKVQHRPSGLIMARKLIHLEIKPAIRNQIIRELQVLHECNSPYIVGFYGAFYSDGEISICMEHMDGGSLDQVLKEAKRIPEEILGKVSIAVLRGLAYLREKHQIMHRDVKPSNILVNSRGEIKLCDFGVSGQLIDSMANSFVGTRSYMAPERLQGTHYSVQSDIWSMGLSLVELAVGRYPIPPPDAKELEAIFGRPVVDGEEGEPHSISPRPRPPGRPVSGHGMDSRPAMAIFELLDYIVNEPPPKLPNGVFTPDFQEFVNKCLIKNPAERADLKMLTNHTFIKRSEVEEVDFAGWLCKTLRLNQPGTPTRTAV
Chain of Dual specificity mitogen-activated protein kinase kinase; MEK1/2 (Homo sapiens) (Q02750 whole entry, looked up): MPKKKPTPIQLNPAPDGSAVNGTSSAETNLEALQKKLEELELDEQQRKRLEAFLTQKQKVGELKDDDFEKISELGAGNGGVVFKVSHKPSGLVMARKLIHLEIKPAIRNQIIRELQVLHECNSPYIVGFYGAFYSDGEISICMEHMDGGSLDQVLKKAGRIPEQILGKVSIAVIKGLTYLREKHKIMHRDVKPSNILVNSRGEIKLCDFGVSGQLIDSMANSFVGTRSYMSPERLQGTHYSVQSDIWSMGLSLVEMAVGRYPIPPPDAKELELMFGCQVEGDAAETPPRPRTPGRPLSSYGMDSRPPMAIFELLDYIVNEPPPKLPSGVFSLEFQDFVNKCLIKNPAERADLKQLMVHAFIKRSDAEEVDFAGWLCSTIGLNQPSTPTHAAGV

[12] = Cytotoxicity against human T29 cells after 48 hrs by MTT assay; type: cell-based; conditions: T29, 48 h; in short: as §2
[13] = Drug metabolism in human A2780 cells assessed as nitric oxide release at 100 uM after 150 mins by Griess assay; type: ADME, cell-based; conditions: a2780, 2.5 h
MM1.S = assay: Antiproliferative activity against human MM1S cells after 72 hrs by MTS assay; type: functional, cell-based
HUVEC = assay: Cytotoxicity against HUVEC after 48 hrs by MTT assay; type: cell-based; conditions: Homo sapiens; in short: as §2
A2780 [14] = assay: Induction of apoptosis in human A2780 cells assessed as increase in early apoptotic cells at 10 to 20 nM measured after 24 hrs by Annexin-V-FITC/propidium iodide staining based flow cytometric method; type: functional, cell-based
A2780 [15] = assay: Induction of apoptosis in human A2780 cells assessed as increase in late apoptotic cells at 10 to 20 nM measured after 24 hrs by Annexin-V-FITC/propidium iodide staining based flow cytometric method; type: functional, cell-based
[16] = Resistance ratio of IC50 for human MDA-MB-231/Gem cells to IC50 for human MDA-MB-231 cells; type: functional
In short: (§5)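 Resistance ratio = IC50 in the resistant line / IC50 in the drug-sensitive parent line. Each IC50 came from MTT assays, mean of triplicate determinations.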

[17] = Resistance ratio of IC50 for human KBV cells to IC50 for human KB cells; type: functional; in short: as §5
A2780 [18] = assay: Antiproliferative activity against human A2780 cells at 50 nM after 48 hrs in presence of scavenger c-PTIO by MTT assay; type: functional, cell-based
In short: (§6)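 A2780 and A2780/CDDP cells were exposed to compound at 50 nM together with a series of concentrations of the NO scavenger c-PTIO. Antiproliferation was measured and reported as mean ± SEM of two independent experiments.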

Homo sapiens = organism: Homo sapiens; assay: Antiproliferative activity against human A2780/CDDP cells at 50 nM after 48 hrs in presence of scavenger c-PTIO by MTT assay; type: functional, cell-based; in short: as §6

SMILES	IC50 (NCI/ADR-RES)	IC50 (MV4-11)	IC50 (WI-38)	Ratio IC50 [1]	IC50 [2]	IC50 [3]	IC50 (KB)	Ratio IC50 [4]	IC50 (A549)	IC50 (A2780 [5])	IC50 (MDA-MB-231)	IC50 [6]	Ratio IC50 [7]	IC50 (MCF7)	IC50 (HeLa)	Ratio IC50 [8]	IC50 (SK-OV-3)	IC50 [9]	IC50 [10]	IC50 [12]	also measured
COc1cccc2c1C(=O)c1c(O)c3c(c(O)c1C2=O)C[C@@](O)(C(=O)CO)C[C@@H]3O[C@H]1C[C@H](N)[C@H](O)[C@H](C)O1 [DOXORUBICIN]	> 100000 nM																				
Cc1ccc(NC(=O)NCc2ccc3c(c2)CN(C2CCC(=O)NC2=O)C3=O)cc1Cl (stereo not given)		0.3 nM	> 20000 nM																		IC50 (MCF-10A): 5 nM
COCCOc1no[n+]([O-])c1S(=O)(=O)c1ccccc1	7840 nM			0.3	4390 nM	1960 nM	3690 nM	0.3	4780 nM	1640 nM	1230 nM	4820 nM	1.9	3500 nM	8830 nM	0.5	3910 nM	4750 nM	5170 nM		
Cc1c(Cc2ccccc2)c(=O)oc2cc(OCCOc3no[n+]([O-])c3S(=O)(=O)c3ccccc3)ccc12	16.3 nM	24.5 nM	> 20000 nM	0.1	1.1 nM	16 nM	4540 nM	0.2	2 nM	12.7 nM	6 nM	94 nM	283.9	2350 nM	22.9 nM	144.2	17.3 nM	25.2 nM	1.7 nM	> 5000 nM	inhibition [11]: inactive; IC50 (MCF-10A): > 20000 nM; Drug metabolism [13]: Metabolite_Detected; IC50 (MM1.S): 12 nM; IC50 (HUVEC): 440 nM
COc1cc(OCCOc2no[n+]([O-])c2S(=O)(=O)c2ccccc2)ccc1C(=O)/C=C/c1ccc(F)cc1	47.9 nM	29.6 nM	560 nM	0.4	6.6 nM	10.1 nM	1660 nM	0.02	3.5 nM	14.5 nM	1.4 nM	34.1 nM	164.9	1410 nM	6.9 nM	29.5	25 nM	93 nM	4 nM	3500 nM	inhibition [11]: inactive; Drug metabolism [13]: Metabolite_Detected; Activity (A2780 [14]): Active; IC50 (MM1.S): 25 nM; IC50 (HUVEC): 360 nM
Cc1cc(=O)oc2cc(OCCOc3no[n+]([O-])c3S(=O)(=O)c3ccccc3)ccc12	157 nM	28.3 nM	90 nM		131 nM	24.9 nM	127 nM		45.8 nM	20.9 nM		85.7 nM		445 nM	62.2 nM		47.3 nM		41.1 nM	1800 nM	Activity (A2780 [15]): Active; IC50 (MCF-10A): 660 nM; Drug metabolism [13]: Metabolite_Detected; IC50 (MM1.S): 21 nM; IC50 (HUVEC): 130 nM
CNS(=O)(=O)Nc1cccc(Cc2c(C)c3ccc(OCCOc4no[n+]([O-])c4S(=O)(=O)c4ccccc4)cc3oc2=O)c1	50.1 nM	66.3 nM	1360 nM	0.2	16.3 nM	65.4 nM	1140 nM	0.02	7.9 nM	10.2 nM	1.1 nM	47.2 nM	17.5	3130 nM	15.4 nM	62.5	19.2 nM	50.4 nM	6.1 nM	> 5000 nM	inhibition [11]: inactive; Drug metabolism [13]: Metabolite_Detected; IC50 (MM1.S): 24 nM; IC50 (HUVEC): 190 nM
Nc1cccc2c1CN(C1CCC(=O)NC1=O)C2=O (stereo not given) [LENALIDOMIDE]		> 20000 nM	> 20000 nM																		IC50 (MCF-10A): > 20000 nM
COc1cc(OCCOc2no[n+]([O-])c2S(=O)(=O)c2ccccc2)ccc1C(=O)/C=C/c1ccccc1	18 nM	29.3 nM	440 nM	0.2	10.1 nM	13.9 nM	2180 nM	0.05	3.3 nM	8.7 nM	0.5 nM	51.7 nM	157	1860 nM	17.8 nM	103.6	35.8 nM	10.5 nM	4.4 nM	2500 nM	inhibition [11]: inactive; Drug metabolism [13]: Metabolite_Detected; IC50 (MM1.S): 28 nM; IC50 (HUVEC): 410 nM
Nc1ccn([C@@H]2O[C@H](CO)[C@@H](O)C2(F)F)c(=O)n1 [GEMCITABINE]											36.4 nM							> 50000 nM			Ratio IC50 [16]: >1373
CC[C@]1(O)C[C@H]2CN(CCc3c([nH]c4ccccc34)[C@@](C(=O)OC)(c3cc4c(cc3OC)N(C=O)[C@H]3[C@@](O)(C(=O)OC)[C@H](OC(C)=O)[C@]5(CC)C=CCN6CC[C@]43[C@@H]65)C2)C1 [VINCRISTINE]						417 nM	0.65 nM														Ratio IC50 [17]: 646
Cc1c(Cc2ccc(F)cc2)c(=O)oc2cc(OCCOc3no[n+]([O-])c3S(=O)(=O)c3ccccc3)ccc12	5.1 nM	27.2 nM	> 20000 nM	0.3	3.3 nM	11 nM	3230 nM	0.1	3.7 nM	6.6 nM	0.8 nM	22.8 nM	294	2850 nM	2.8 nM	559.4	8.3 nM	6.9 nM	3.9 nM	> 5000 nM	inhibition [11]: inactive; IC50 (MCF-10A): > 20000 nM; Drug metabolism [13]: Metabolite_Detected; Activity (A2780 [18]): inactive; Activity (A2780 [14]): Active; IC50 (MM1.S): 143 nM; Activity (Homo sapiens): inactive; IC50 (HUVEC): 270 nM
